Measurements gathered from unrelated publications.
Target: Tyrosine-protein kinase CSK (CSK, Homo sapiens, UniProt P41240)

| Structure (SMILES) | read-out | method | tested at | remaining binding |
| --- | --- | --- | --- | --- |
| O=C(Nc1cnc(Oc2ccc(F)cc2)nc1)N1CCc2ncccc2[C@@H]1c1ccc(F)cc1 | cell-free assay | competition with immobilised ligand | 1 µM | 100% |
| COc1cnc(Nc2cccc(S(N)(=O)=O)c2)nc1N1CCN(c2ccccc2)CC1 | binding | competition with immobilised ligand | 1 µM | 100% |
| Nc1ncc2c(n1)-c1c([nH]c3ccc(C#CC4CC4)cc13)CCCC2 | binding | competition with immobilised ligand | 1 µM | 96% |
| c1cnn2ncc(-c3ccnc(N4CCC45COC5)n3)c2c1 | binding | – | 1 µM | 88% |
| CCN1CCN(Cc2ccc(C(=O)Nc3ccc(C)c(Oc4ccc5c(c4)CC(=O)N5)c3)cc2C(F)(F)F)CC1 | binding | competition with immobilised ligand | 1 µM | 100% |
| Nc1c(C(=O)NCc2ccc(C(=O)NCCCC3CCCCC3)cc2)cnn1-c1ccccc1 | cell-free assay | competition with immobilised ligand | 0.1 µM | 100% |
| N[C@H]1CCN(c2nccc(-c3cnn4ncccc34)n2)C1 | binding | – | 1 µM | 100% |
| C[C@H](NC(=O)c1cnc2n1[C@](C)(Cc1ccc(C#N)cc1)C(=O)N2c1cc(Cl)c(F)c(Cl)c1)C(=O)NC1(c2ccccn2)CC1 | cell-free assay | competition with immobilised ligand | 1 µM | 100% |
| F[C@@H]1CCN(c2nccc(-c3cnn4ncccc34)n2)C1 | binding | – | 1 µM | 100% |
| Cc1ccc(-n2nc(C(C)(C)C)cc2NC(=O)Nc2ccc(-n3c(N)c(C(N)=O)c4nc5ccc(NCCCN)cc5nc43)cc2)cc1 | cell-free assay | competition with immobilised ligand | 1 µM | 0.65% |
| O=C(NCCCN1CCOCC1)c1ccc(Nc2ncc(Cl)c(-c3ccc(Cl)s3)n2)cc1 | binding | competition with immobilised ligand | 1 µM | 86% |
| O=C(NCCCC1CCCCC1)c1ccc(CNC(=O)c2cnn(-c3ccccc3)c2C(F)(F)F)cc1 | cell-free assay | competition with immobilised ligand | 0.1 µM | 100% |
| Cc1cnn2ncc(-c3ccnc(N(C)C)n3)c2c1 | binding | – | 1 µM | 99% |
| CNC(=O)[C@@H]1CC[C@@H](n2c(-c3ccc4cnccc4c3)nc3ccc(C(=O)NCc4cccc(C(N)=O)c4)cc32)C1 | binding | competition with immobilised ligand | 1 µM | 100% |
| Cc1cnc(Nc2ccc(C(=O)N3CCC(N4CCCC4)CC3)cc2)nc1-c1cc2ccccc2s1 | binding | competition with immobilised ligand | 1 µM | 62% |
| CC(C)CC(=O)N1CCc2nc(-c3ccc(Br)cc3)nc(N(C)Cc3ccccc3)c2C1 | cell-free assay | competition with immobilised ligand | 0.1 µM | 100% |
| C[C@H]1CCN(c2nccc(-c3cnn4ncccc34)n2)C1 | binding | – | 1 µM | 83% |
| COc1ccc2c(c1)O[C@@H](c1ccc(OC)c(OC)c1)C[C@H]2NC(=O)C1(c2ccc3c(c2)OC(F)(F)O3)CC1 | cell-free assay | competition with immobilised ligand | 1 µM | 87% |
| O=C(c1ccc(Nc2ncc(Cl)c(-c3cc4ccccc4s3)n2)cc1)N1CCC(N2CCCC2)CC1 | binding | competition with immobilised ligand | 1 µM | 87% |
| CC1CCCN1c1nccc(-c2cnn3ncccc23)n1 (stereo not drawn) | binding | – | 1 µM | 100% |
| O=C(Nc1c[nH]nc1C(=O)NC1CCNCC1)c1cc(F)cc(F)c1 | binding | competition with immobilised ligand | 1 µM | 100% |
